A short description of data set [1]: Drug level in rhesus monkey cerebrospinal fluid at 33.3 mg/kg, iv after 2 hrs. The class given is ADME, organism-based, Macaca mulatta. On the set-up: dose 33.3 mg/kg, route intravenous. As to conditions: read-out: Drug uptake. Summed up: (§1)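 Cerebrospinal fluid was drawn by cisternal or lumbar tap 1 and 2 h after a 33.3 mg/kg i.v. or oral dose in anesthetized rhesus monkeys. Samples were kept frozen at –70°C. AZT internal standard was added, and the sample was injected directly for HPLC-UV at 266 nm against water-based standards of 0.1–25 µg/ml.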

The subject of data set [2] is Rhesus monkey. Nature of the data set: Drug elimination in rhesus monkey assessed as beta-dioxolane-thymine-glucuronide elimination at 33.3 mg/kg, po. As to conditions: in vivo. The class given is ADME, organism-based, Macaca mulatta. On the set-up: dose 33.3 mg/kg, route oral. Summed up:
(§2)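 Glucuronide was estimated indirectly in 0–8 h urine after a 33.3 mg/kg i.v. or oral dose. Urine was treated with β-glucuronidase (500 U/ml, freshly prepared) in acetate/phosphate buffer pH 5.8 for 12 h at 37°C. Untreated urine served as the parallel sample. Glucuronide was taken as the difference in parent drug between the two samples by HPLC-UV. Its presence was screened by ESI MS/MS.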

A short description of data set [3]: Biodistribution in rhesus monkey urine assessed as dose recovered unchanged at 33.3 mg/kg, po after 8 hrs. The class given is ADME, organism-based, Macaca mulatta. More on the design: dose 33.3 mg/kg, route oral. As to conditions: read-out: Drug uptake. The procedure, abridged: (§3)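 Monkeys were catheterized and dosed with 33.3 mg/kg by i.v. or oral route under anesthesia. Urine was collected in intervals over 0–8 h. Untreated urine was incubated 12 h at 37°C in acetate/phosphate buffer pH 5.8 and spiked with AZT internal standard. Unchanged drug was quantified by HPLC-UV at 266 nm against urine standard curves of 0.1–100 µg/ml.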

Data set [4] can be described thus: Drug level in rhesus monkey cerebrospinal fluid at 33.3 mg/kg, iv after 1 hr. The class given is ADME, organism-based, Macaca mulatta. More on the design: dose 33.3 mg/kg, route intravenous. As to conditions: read-out: Drug uptake. Summed up: as §1
For data set [5], the system named is Rhesus monkey. Briefly: Tlag in rhesus monkey at 33.3 mg/kg, po. As to conditions: in vivo.
Data set [6] can be described thus: Ratio of drug level in cerebrospinal fluid to plasma of rhesus monkey at 33.3 mg/kg, po after 2 hrs. The class given is ADME, organism-based, Macaca mulatta, CSF/Plasma. More on the design: dose 33.3 mg/kg, route oral. The procedure, abridged: (§4)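 CSF was taken by cisternal or lumbar tap at 1 and 2 h after a 33.3 mg/kg i.v. or oral dose, along with femoral-vein serum. Both were quantified by HPLC-UV at 266 nm with AZT internal standard. The ratio was CSF concentration divided by serum concentration at the same time.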

The nature of data set [7]: Drug level in rhesus monkey cerebrospinal fluid at 33.3 mg/kg, po after 1 hr. The class given is ADME, organism-based, Macaca mulatta. On the set-up: dose 33.3 mg/kg, route oral. As to conditions: read-out: Drug uptake. The procedure, abridged:
as §1

A short description of data set [8]: Mean residence time in rhesus monkey at 33.3 mg/kg, iv. The class given is ADME, organism-based, Macaca mulatta. On the set-up: dose 33.3 mg/kg, route intravenous. As to conditions: in vivo. Summed up:
(§5)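 Rhesus monkeys (three) got a single 33.3 mg/kg dose orally by gastric intubation in water, then i.v. in saline after a washout of at least 4 weeks. Animals were under ketamine/Telazol anesthesia. Femoral-vein blood was drawn at 0–24 h. Serum was acetonitrile-extracted with AZT internal standard and assayed by HPLC-UV at 266 nm. Parameters came from a simultaneous two-compartment fit weighted 1/(predicted)2. F was from AUCoral = F x AUCi.v.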

A short description of data set [9]: Central volume of distribution in rhesus monkey at 33.3 mg/kg, iv. The class given is ADME, organism-based, Macaca mulatta. As to conditions: in vivo, read-out: Vc. More on the design: dose 33.3 mg/kg, route intravenous. Summed up:
as §5

The nature of data set [10]: Volume of distribution at steady state in rhesus monkey at 33.3 mg/kg, iv. It is filed as ADME, organism-based, Macaca mulatta. More on the design: dose 33.3 mg/kg, route intravenous. As to conditions: in vivo, read-out: Vdss. Summed up: as §5
Data set [11] is described as follows: Tmax in rhesus monkey at 33.3 mg/kg, po. It is filed as ADME, organism-based, Macaca mulatta. More on the design: dose 33.3 mg/kg, route oral. As to conditions: in vivo. Summed up:
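Oral gastric-intubation dose of 33.3 mg/kg in water given to rhesus monkeys under ketamine/Telazol anesthesia. Serial femoral-vein serum was sampled from 0.25 to 24 h and assayed by reverse-phase HPLC-UV at 266 nm. Time of peak was taken from a two-compartment model fitted with an absorption lag.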

Data set [12] is described as follows: Oral bioavailability in rhesus monkey at 33.3 mg/kg. The class given is ADME, organism-based, Macaca mulatta. As to conditions: in vivo. Summed up: as §5
Data set [13] can be described thus: Mean residence time in rhesus monkey at 33.3 mg/kg, po. As to conditions: in vivo. The class given is ADME, organism-based, Macaca mulatta. On the set-up: dose 33.3 mg/kg, route oral. Summed up:
as §5

Data set [14] can be described thus: Ratio of drug level in cerebrospinal fluid to plasma of rhesus monkey at 33.3 mg/kg, iv after 1 hr. It is filed as ADME, organism-based, Macaca mulatta, CSF/Plasma. More on the design: dose 33.3 mg/kg, route intravenous. Summed up:
as §4

Data set [15] is described as follows: Cmax in rhesus monkey at 33.3 mg/kg, po. The class given is ADME, organism-based, Macaca mulatta. More on the design: dose 33.3 mg/kg, route oral. As to conditions: in vivo. The procedure, abridged:
as §5

The nature of data set [16]: Renal clearance in rhesus monkey at 33.3 mg/kg, iv. On the set-up: dose 33.3 mg/kg, route intravenous. The class given is ADME, organism-based, Macaca mulatta, Kidney. As to conditions: in vivo, read-out: CL_renal (converted). The procedure, abridged:
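Renal clearance was derived by fitting 0–8 h urinary excretion (HPLC-UV) to dXu/dt = Clrenal x Cp. Cp was the serum concentration predicted by the two-compartment serum fit, and the urine fit was unweighted. Dose was 33.3 mg/kg.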

Data set [17] can be described thus: Systemic clearance in rhesus monkey at 33.3 mg/kg, iv. It is filed as ADME, organism-based, Macaca mulatta. More on the design: dose 33.3 mg/kg, route intravenous. As to conditions: in vivo. The procedure, abridged:
as §5

Data set [18] can be described thus: Drug level in rhesus monkey cerebrospinal fluid at 33.3 mg/kg, po after 2 hrs. It is filed as ADME, organism-based, Macaca mulatta. On the set-up: dose 33.3 mg/kg, route oral. As to conditions: read-out: Drug uptake. Summed up: as §1
A short description of data set [19]: Ratio of drug level in cerebrospinal fluid to plasma of rhesus monkey at 33.3 mg/kg, iv after 2 hrs. More on the design: dose 33.3 mg/kg, route intravenous. The class given is ADME, organism-based, Macaca mulatta, CSF/Plasma. Summed up: as §4
Data set [20] has as its system Rhesus monkey. Briefly: Drug elimination in rhesus monkey assessed as beta-dioxolane-thymine-glucuronide elimination at 33.3 mg/kg, iv. It is filed as ADME, organism-based, Macaca mulatta. More on the design: dose 33.3 mg/kg, route intravenous. As to conditions: in vivo. The procedure, abridged:
as §2

Data set [21] can be described thus: AUC in rhesus monkey at 33.3 mg/kg, po. More on the design: dose 33.3 mg/kg, route oral. As to conditions: plasma. The class given is ADME, organism-based, Macaca mulatta. Summed up: as §5
The nature of data set [22]: Terminal phase half life in rhesus monkey at 33.3 mg/kg, iv. It is filed as ADME, organism-based, Macaca mulatta. More on the design: dose 33.3 mg/kg, route intravenous. As to conditions: in vivo. The procedure, abridged:
as §5

Data set [23] is described as follows: Ratio of drug level in cerebrospinal fluid to plasma of rhesus monkey at 33.3 mg/kg, po after 1 hr. The class given is ADME, organism-based, Macaca mulatta, CSF/Plasma. More on the design: dose 33.3 mg/kg, route oral. The procedure, abridged: as §4
Data set [24] is described as follows: AUC in rhesus monkey at 33.3 mg/kg, iv. More on the design: dose 33.3 mg/kg, route intravenous. The class given is ADME, organism-based, Macaca mulatta. As to conditions: plasma. Summed up:
as §5

Data set [25] is described as follows: Biodistribution in rhesus monkey urine assessed as dose recovered unchanged at 33.3 mg/kg, iv after 8 hrs. The class given is ADME, organism-based, Macaca mulatta. More on the design: dose 33.3 mg/kg, route intravenous. As to conditions: read-out: Drug uptake. The procedure, abridged:
as §3

Data set [26] in a line: Cmax in rhesus monkey. It is filed as ADME, organism-based, Macaca mulatta. As to conditions: in vivo.
Data set [27] can be described thus: Volume of distribution at steady state in rhesus monkey. It is filed as ADME, organism-based, Macaca mulatta. As to conditions: in vivo, read-out: Vdss.
Data set [28] can be described thus: Oral bioavailability in rhesus monkey. The class given is ADME, organism-based, Macaca mulatta. As to conditions: in vivo.
Data set [29] concerns Rhesus monkey. Briefly: AUC in rhesus monkey. The class given is ADME, organism-based, Macaca mulatta, Plasma. As to conditions: in vivo.
A short description of data set [30]: Terminal phase half life in rhesus monkey. As to conditions: in vivo. It is filed as ADME, organism-based, Macaca mulatta.
A short description of data set [31]: Central volume of distribution in rhesus monkey. As to conditions: in vivo, read-out: Vc. The class given is ADME, organism-based, Macaca mulatta.
Data set [32] can be described thus: Oral bioavailability in rhesus monkey at 60 mg/kg. It is filed as ADME, organism-based, Macaca mulatta. As to conditions: in vivo.
The nature of data set [33]: Oral bioavailability in mouse. The class given is ADME, organism-based. As to conditions: in vivo.
Data set [34] can be described thus: Oral bioavailability in human. It is filed as ADME, organism-based. As to conditions: in vivo.
Data set [35] can be described thus: Oral bioavailability in cynomolgus monkey. The class given is ADME, organism-based, Macaca fascicularis. As to conditions: in vivo.
Data set [36] is described as follows: Drug elimination in monkey urine after 30 days. The class given is ADME, organism-based, Macaca mulatta. As to conditions: rhesus monkey, Activity.

A word on the Kp: it is the ratio of the level in a tissue or fluid to that in plasma or blood. In general, MRT refers to a mean duration of stay, worked out from the concentration-time curve. A word on the Tmax: it is the time from dosing to the highest level. What is called bioavailability is dose-corrected exposure relative to a reference, in per cent. For orientation: Cmax means the peak of the concentration-time curve. The term clearance denotes the rate of elimination divided by the concentration. As usually defined, the AUC is concentration integrated over time. What is called half-life is the time needed for the level to fall by half in the phase considered. Turning to `Cc1cn([C@H]2CO[C@@H](CO)O2)c(=O)[nH]c1=O`, the concentration at 2 h is 12.3 µM in data set [1] and 4.2 µM in data set [18]. In addition, the results for the Drug uptake in [2] and in data set [20] were 8% and 4%, respectively. Also, the dose excreted at 8 h was determined as 48% in data set [3] and 40% in [25]. For the same compound, the concentration at 1 h in data set [4] turned out to be 7.8 µM; in data set [7], 3.2 µM. The compound further returned a Tlag in [5] of 0.51 h. In addition, the Kp at 2 h in [6] was 0.06; in [19] it was 0.18. Further, the mean residence time MRT in [8] came to 2.88 h; in data set [13], 3.26 h. The results for the Vd in data set [9] and in data set [10] were 0.52 L/kg and 1.02 L/kg, respectively. For the same compound, the time to peak (Tmax) in [11] was 0.5 h. The compound further yielded a bioavailability in [12] of 95%. Further, the figures for the Kp at 1 h in [14] and in data set [23] were 0.09 and 0.05, respectively. The same compound showed a Cmax in data set [15] of 105 µM. Further, the CL renal in data set [16] was 3 mL/min/kg. Moreover, the clearance in data set [17] is 6 mL/min/kg. Besides, the exposure (AUC) in [21] was 387 µM·h; in data set [24], 416 µM·h. Moreover, the half-life in data set [22] is 2.16 h.
In turn, `Nc1nc2c(ncn2[C@H]2CO[C@@H](CO)O2)c(=O)[nH]1` registered a Cmax in data set [26] of 50 µM.
For `Nc1nc(=O)n([C@H]2CO[C@@H](CO)O2)cc1F`, the Vd in [27] and in [31] was 0.53 L/kg throughout. Moreover, the bioavailability in data set [28] came out at 38%. Also, in [29], the AUC was determined as 197 µM·h. In data set [26], the highest level (Cmax) was 34.4 µM. This compound also gave a half-life in [30] of 2.48 h.
For `Nc1nc(N)c2ncn([C@H]3CO[C@@H](CO)O3)c2n1` [AMDOXOVIR], the bioavailability in data set [28] amounted to 30%.
For `Cc1cn([C@H]2C=C[C@@H](CO)O2)c(=O)[nH]c1=O` [STAVUDINE], the bioavailability in data set [32] was found to be 25%; in [33], 100%; in data set [34], 100%; in [35], 83%. For the same compound, the half-life in data set [30] was 0.8 h. Moreover, the dose excreted at 720 h in [36] is less than 50%.
As to `Cc1cn([C@H]2C[C@H](N=[N+]=[N-])[C@@H](CO)O2)c(=O)[nH]c1=O` [ZIDOVUDINE], in data set [32], the bioavailability was 90%. Besides, the half-life in [30] is 0.8 h.

(Values after ChEMBL document CHEMBL1157362, “Pharmacokinetics of the anti-human immunodeficiency virus agent 1-(beta-D-dioxolane)thymine in rhesus monkeys” (Antimicrob Agents Chemother, 2007).)
